High-throughput results: PubChem, The Scripps Research Institute Molecular Screening Center
Compounds with a hit are over-represented: about 2.7% of the library has one in this group of screens.
IMP-1 inhibitor: IMP-1 metallo-beta-lactamase inhibitors, primary screen, biochemical, epi-absorbance readout, Pseudomonas aeruginosa enzyme. metallo-beta-lactamase IMP-1 (Pseudomonas aeruginosa). 290,000 compounds, 0.45% hits. inhibition, % at 5.6 µM. purified IMP-1, nitrocefin hydrolysis, epi-absorbance fluorescence;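 active = inhibition above the mean plus 3 SD of all compounds in the same screening run, cut at about 4.5% in these data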
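System: purified IMP-1 / Input: IMP-1 dispensed at 0.2 nM / Medium: 50 mM HEPES pH 7.1, 50 µM ZnSO4, 0.05% Brij 35 / Timing: 15 min enzyme–compound preincubation, then 25 min nitrocefin reaction, 25 °C / Technique: plate fluorescence quenching by hydrolysis product, ex 480/em 530 nm / Repeats: singlicate testing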
VIM-2 inh: VIM-2 metallo-beta-lactamase inhibitors, primary screen, biochemical, epi-absorbance readout, Pseudomonas aeruginosa enzyme; purified VIM-2, nitrocefin hydrolysis, epi-absorbance fluorescence; inhibition, % at 5.6 µM; 290,000 compounds, 0.89% hits; AID 1527, 2009;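 active = inhibition above the mean of all tested compounds plus 3 SD, cutoff set per screening run, cut at about 7.5% in these data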;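 note: red hydrolysis product quenches plate fluorescence so inhibitors raise well fluorescence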
M18AAP inhibitor: PfM18AAP inhibitors, malaria aminopeptidase, primary screen, biochemical, QFRET, recombinant enzyme | H-Glu-NHMec fluorogenic cleavage | AID 1822, 2009 | inhibition, % at 7.35 µM | 290,000 compounds, 1.2% hits;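 active = inhibition above the campaign mean inhibition over all tested compounds plus 3 SD, cut at about 28% in these data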
Fh CTSL1 inh: Fasciola hepatica cathepsin L1 inhibitors, primary screen, counter-screen for PFM18AAP inhibitor project, biochemical, QFRET, fluorogenic peptide substrate | recombinant F. hepatica cathepsin L1, Z-Leu-Arg-MCA fluorescence | inhibition, % at 5.96 µM | 300,000 compounds, 0.49% hits | AID 1906, 2009;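 active = inhibition above the mean of all tested compounds plus 3 SD, set per screening campaign, cut at about 17% in these data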
A number is an active result; . = inactive; / = not tested or not shown.

SMILES	IMP-1 inhibitor	VIM-2 inh	M18AAP inhibitor	Fh CTSL1 inh
S=C1CCC(c2ccc(Br)cc2)=NN1c1ccccc1	.	.	.	.
COC(=O)c1c(C(=O)OC)c(-c2ccc(F)cc2)n2c1CSC2	.	.	.	.
CCN(CC)CCN(C(=O)CCS(=O)(=O)c1ccccc1)c1nc2cc3c(cc2s1)OCO3	.	.	.	76
O=C(N/N=C/c1ccncc1)C1C2CCCCCCC21 (stereo not given)	.	.	.	.
O=c1c2ccccc2sn1-c1nccs1	.	.	.	/
COc1ccc(S(=O)(=O)N(C)C(C)CCc2ccco2)cc1 (stereo not given)	4.9	.	.	.
CN(C)CCCCOc1ccccc1-c1ccccc1	.	.	29	.
COc1ccc(/C(C)=N/Nc2cccc(C(=O)O)c2)cc1OC	.	.	.	.
[N-]=[N+]=CC(=O)C(Cc1ccccc1)N1C(=O)c2ccccc2C1=O (stereo not given)	.	.	.	25.7
COc1ccc(-c2c(NC(=O)c3ccco3)oc3c(C)cccc3c2=O)cc1OC	.	.	.	.
Cc1nc(N)sc1-c1csc(Nc2ncccn2)n1	27	.	.	/
Cc1ccc(NCN2C(=O)C3C4C=CC(C4)C3C2=O)cc1 (stereo not given)	.	.	.	.
Cc1nonc1NC(=O)CSc1nc2ccccc2[nH]1	.	.	.	17
C/C(Cn1cnc([N+](=O)[O-])n1)=N\NC(=O)c1ccc(O)cc1O	.	.	.	.
Cc1cc(N2CCN(C(c3ccccc3)c3ccccc3)CC2)n2ncnc2n1	.	.	.	.
NC(=O)C1CCN(S(=O)(=O)c2cccc(C(=O)O)c2)CC1	32.5	.	.	.
CCOC(=O)N1CCN(C(=O)CS(=O)(=O)c2cn(Cc3cccc(F)c3)c3ccccc23)CC1	.	.	.	.
COC(=O)c1sccc1NC(=O)c1c(C)c(-c2cccc(Cl)c2)nc2ccccc12	.	.	.	.
N/C(=N\OS(=O)(=O)c1ccc(Cl)cc1)c1ccncc1	.	.	.	24
COc1ccc(-c2nc3cccc(C)n3c2NCC2CCCO2)cc1O (stereo not given)	.	.	.	.
Cc1cccc(OCc2nnc(SCC(=O)Nc3ccc(C)c(C)c3)o2)c1	.	.	.	.
CCN(CC)C(=O)CSc1nnc(-c2cc3ccccc3cc2O)n1CC	.	10	.	.
CCCN1CCN(CCCNC(=O)CCCn2nc(C)c3sc4ccccc4c3c2=O)CC1	.	.	.	.
O=Cc1coc2c(ccc3ccccc32)c1=O	32	.	.	.
CCN(c1ccc(NC(=O)COC(=O)c2cc3ccccc3oc2=O)cc1)C(C)C	.	.	.	.
SMILES	IMP-1 inhibitor	VIM-2 inh	M18AAP inhibitor	Fh CTSL1 inh
NC(=O)C(Cc1ccccc1)N1C(=O)c2ccccc2C1=O (stereo not given)	.	.	.	18.8
CCN(CC)CCCNC(=O)c1ccc2c(SCC(=O)O)c3c(nc2c1)CCC3	.	.	.	.
CC(C)OC(=O)CSc1nnc(-c2ccc(Cl)cc2Cl)o1	.	.	.	21
CCOC(=O)c1cnc2c(cnn2C)c1Cl	.	.	.	.
O=C(c1ccccc1)c1coc2c1C(=O)c1ccccc1C2=O	.	.	.	20
O=C1c2cccc(OCc3ccc(F)cc3)c2CCN1Cc1ccccc1	6.1	.	.	.
COC(=O)c1c(NC(=O)C2CC=CCC2C(=O)O)sc2c1CCCCC2 (stereo not given)	.	.	29	.
CCCCN(CC)S(=O)(=O)N1CCC(C(=O)NCCCN2CCOCC2)CC1	6.6	.	.	.
O=C(CN1C(=O)c2ccccc2S1(=O)=O)NCc1cccs1	.	.	.	.
O=C(O)CCn1c(-c2ccccc2)cc2c1CCCC2=O	.	.	29	.
O=C1S/C(=C/c2ccc(N3CCOCC3)o2)C(=O)N1Cc1c(F)cccc1Cl	.	.	.	49
CCCCS(=O)(=O)N1CCCC(C(=O)Oc2ccc(Cl)cc2)C1 (stereo not given)	6.0	.	.	.
COc1cccc(C2C=C(c3ccc(Br)s3)Nc3ncnn32)c1OC (stereo not given)	.	.	32	.
O=C(c1cccnc1)n1nc(NCc2ccccc2)nc1NCc1ccccc1	.	.	28	.
CCN1/C(=C2\SC(=S)N(Cc3ccccc3)C2=O)Sc2ccccc21	.	.	.	.
Cc1ccc2nc(N3CCN(C(=O)c4ccco4)CC3)c3nncn3c2c1	.	.	.	.
CN1C(=O)CC(Nc2cccc3cccc(N)c23)C1=O (stereo not given)	.	.	.	.
Cc1cc(N2CCN(c3nc4ccccc4s3)CC2)n2ncnc2n1	.	8.2	.	.
COc1ccc(N2CSC3=C(C#N)C(c4cccs4)CC(=O)N3C2)cc1 (stereo not given)	.	.	43	.
O=C1N=C(N2CCOCC2)S/C1=C/c1ccc(-c2ccccc2Cl)o1	.	.	.	34.2
Cc1onc(-c2ccccc2)c1C(=O)NC(=S)NNC(=O)c1ccc(O)cc1O	.	.	30	.
CC1(C)Cc2c(oc3ncn4ncnc4c23)CO1	.	.	.	.
CCCCNC(=S)N(CCN(CC)CC)Cc1cc2cc3c(cc2[nH]c1=O)OCCO3	.	.	.	17.6
O=C(CCCSc1nnc(-c2cccs2)n1CC1CCCO1)c1ccccc1 (stereo not given)	.	9.7	.	.
O=C(NNC(=S)NC(=O)c1ccc(Br)cc1)c1cccc([N+](=O)[O-])c1	.	.	.	.
SMILES	IMP-1 inhibitor	VIM-2 inh	M18AAP inhibitor	Fh CTSL1 inh
COc1cccc2sc3ccc(NCc4ccc5c(c4)OCO5)cc3c(=O)c12	.	9.2	.	.
O=C(O)C1CCN(c2ccc(S(=O)(=O)N3CCC(C(=O)O)CC3)cc2[N+](=O)[O-])CC1	.	.	.	.
Cc1ccn2c(Nc3ccc4c(c3)OCO4)c(-c3ccccn3)nc2c1	.	39	.	.
COc1cc2c(cc1OC)C(c1cc(Br)ccc1F)N(C(=O)CCl)CC2 (stereo not given)	.	.	.	89
Cc1cccc(C(=O)Oc2ccccc2/C=N/Nc2ccc([N+](=O)[O-])cc2)c1	.	.	.	.
N#Cc1nc(N2CCOCC2)nc(N2CCOCC2)n1	.	.	.	48
CC(OC(=O)C1CC1)C(=O)Nc1ccc([N+](=O)[O-])cc1Cl (stereo not given)	.	.	.	.
CCOc1ccc(/C=N/Nc2nc(C)cs2)c(O)c1	.	.	28	/
COc1ccccc1C#Cc1ccc2c(=O)c3ccccc3n(C)c2c1	6.8	.	30	.
O=S1(=O)CCN(C(CCO)c2cccc(C(F)(F)F)c2)CC1 (stereo not given)	.	.	.	.
COc1ccc(-c2coc3c(C)c4oc(=O)c(CCC(=O)O)c(C)c4cc23)cc1	.	11	.	.
